Assay outcomes: PubChem, several laboratories
FGF22 binding: shifts melting point of recombinant human FGF22. activity (Tm shift, normalised), % at 9.99 µM. Q9HCT0. recombinant FGF22 thermal shift, SYPRO orange fluorescence; percent of sucrose octasulfate shift, DMSO zero. 340,000 compounds, 1.5% hits;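 active = mean Tm shift, scaled 0 neutral to 100 positive control, at about 1.3% or above, every replicate too, limit read from the data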
Target sequence (Q9HCT0 whole entry, looked up): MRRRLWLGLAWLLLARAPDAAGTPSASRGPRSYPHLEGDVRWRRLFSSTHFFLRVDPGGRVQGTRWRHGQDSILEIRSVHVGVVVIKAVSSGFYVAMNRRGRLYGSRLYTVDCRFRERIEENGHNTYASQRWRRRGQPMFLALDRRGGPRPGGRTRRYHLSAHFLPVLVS
UCH37 inh: human UCH37 deubiquitinating enzyme inhibition. AID 588478. inhibition, % (no concentration beside the values). purified proteasome/UCH37, Ub-AMC cleavage fluorescence. 330,000 compounds, 0.33% hits;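 active = mean inhibition over replicate wells above about 20%, limit read from the data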;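 also: 0% = compound-free wells with enzyme and 100% = wells lacking proteasome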
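system = Proteasome-associated human UCH37 deubiquitinase | amount = 0.15 nM proteasome as dispensed | medium = pH 7.4 Tris-HCl (50 mM) with ovalbumin, ATP-MgCl2, DTT | incubation = 30 min preincubation with enzyme, 25 min cleavage at room temperature | detection = AMC fluorescence 355/460 nm | read-out basis = percent inhibition | controls = no-proteasome and no-compound wells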
NSD2 inh: NSD2 (human) methyltransferase inhibition; O96028; NSD2 peptide methylation, AlphaScreen, 120 min; inhibition, % at 12.5 µM; 310,000 compounds, 0.54% hits; in the data active = inhibition above about 50%
SIRT5 inh: sirtuin-5 (human) deacylase inhibition. Q9NXA8. Purified SirT5, succinyl-peptide AMC, trypsin-coupled fluorescence. inhibition, % at 15 µM. 330,000 compounds, 1.1% hits. AID 652115; in the data active = inhibition above about 15%
Casp6 inh: caspase-6 (human) enzyme inhibition | 350,000 compounds, 0.53% hits | P55212 | purified caspase-6, Z-VEID-R110 cleavage fluorescence | inhibition, % at 12.5 µM;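 active = mean inhibition across replicates at least about 35%, with every replicate also reaching that limit, limit read from the data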;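 also: 0% = median of neutral control wells and 100% = no fluorescence left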
Target sequence (P55212 24-179 limits assumed): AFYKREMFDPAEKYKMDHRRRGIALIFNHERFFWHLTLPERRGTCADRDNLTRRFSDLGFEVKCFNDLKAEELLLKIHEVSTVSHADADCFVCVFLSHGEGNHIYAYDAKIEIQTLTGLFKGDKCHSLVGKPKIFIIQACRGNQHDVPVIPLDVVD
Target sequence (P55212 194-293 limits assumed): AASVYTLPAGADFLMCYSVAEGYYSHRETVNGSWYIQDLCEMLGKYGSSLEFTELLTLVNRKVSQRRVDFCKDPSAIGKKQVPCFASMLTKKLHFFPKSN
AlphaScreen art: AlphaScreen assay artifact in NSD2 counter-screen; AlphaScreen artifact counterscreen, preloaded methylated H4 peptide; AID 1053174; 1,500 compounds, 9.4% hits; shares compounds with NSD2 inh; AC35, µM (titrated, usually from 10 µM), inactives show top-dose activity change, negative = signal loss; call rule not given here
* = called active by the depositor; . = no result given. An excerpt weighted towards active compounds, which were near 2.6% of everything screened.

SMILES	FGF22 binding	UCH37 inh	NSD2 inh	SIRT5 inh	Casp6 inh	AlphaScreen art
O=C1C(=O)N(CCS(=O)(=O)c2ccccc2)c2ccc(F)cc21	0	4	100*	-3	5	2%
N#C/C(=C\c1ccc(-c2ccc(C(=O)O)cc2)o1)C(=O)NCC1CCCO1 (stereo not given)	.	-24	54*	.	.	-4%
CCCNC(=O)Nc1ccc2c(c1)OC[C@@H](C)N(C)C[C@H](C)[C@H](OC)CN(C)C2=O	0	.	.	-3	1	.
COc1ccc2c3c([nH]c2c1)[C@@H](CO)N(C(C)=O)CC31CN(C(C)=O)C1	0	.	.	.	.	.
CCn1c(C)cc(=S)c2ccccc21	.	.	104*	.	.	-18%
CCN(CC)C(=O)C1CCCN(Cc2ccc(OC)c(C)c2C)C1 (stereo not given)	.	6	53*	-6	0	-5%
N#Cc1c(SCC(=O)Nc2nncs2)sc2c(O)cc(=O)[nH]c12	0	.	111*	43*	84*	-10%
Cc1nc2c(=O)[nH]c(=S)[nH]c2[nH]c1=O	0	-1	84*	41*	93*	-2%
Cc1ccc(CNC(=O)C2CCCN(c3nc4ccccc4o3)C2)cc1 (stereo not given)	0	3	.	.	-5	.
COc1ccc(-c2nnc(SCC(=O)c3ccc[nH]3)o2)cc1	.	2	-1	.	.	.
c1ccc2oc(SCc3cn4ccccc4n3)nc2c1	0	2	0	1	0	.
Cc1ccc(C(=O)NC(=S)NNC(=O)c2ccccc2O)cc1	0	5	50*	0	.	-7%
CC(=O)NCCOc1cccc(OCCNC(C)=O)c1	.	4	-5	.	.	.
CCCN(CCC)CCCNC(=S)Nc1ccc2nc(N3CCN(CC)CC3)cc(C)c2c1	1	-10	70*	4	-62	-10%
COc1cccc(Nc2nc3ccc(OC)cc3s2)c1	0	2	1	-3	7	.
Cc1noc(C)c1NC(=O)Nc1ccc2c(c1)CC(=O)N([C@H](C)CO)C[C@H](C)[C@H](CN(C)Cc1ccc(Oc3ccccc3)cc1)O2	0	.	.	.	.	.
COc1cc(Br)c(C(=O)c2nccc3cc(OC)c(OC)cc23)cc1OC	0	.	99*	1	97*	-5%
CNC[C@H]1OCCCC[C@@H](C)Oc2ccc(N)cc2C(=O)N([C@@H](C)CO)C[C@@H]1C	0	.	.	1	-1	.
Cc1cccc2c(=O)c(C(=O)NCc3ccc(F)cc3)c[nH]c12	0	0	57*	1	0	-6%
C[C@H](CO)N1C[C@H](C)[C@@H](CN(C)S(=O)(=O)c2cccs2)Oc2ccc(NS(=O)(=O)c3cccs3)cc2C1=O	1	.	.	-4	-1	.
Cc1cc(C)n(-c2ncccc2[N+](=O)[O-])n1	0	2	52*	2	-1	-7%
O=C(O)COc1ccccc1/C=N/Nc1ccc(S(=O)(=O)Nc2ccc(Cl)cc2)cc1[N+](=O)[O-]	0	.	50*	7	24	-13%
O=C(c1ccc(N2CCOCC2)c([N+](=O)[O-])c1)N1CCN(Cc2ccccc2)CC1	0	6	120*	-2	1	-3%
COc1cc(N)c(C(=O)c2nccc3cc(OC)c(OC)cc23)cc1OC	0	5	72*	-3	11	-2%
Cc1ccc2nc(SCC(=O)Nc3cc(C)on3)c(C)cc2c1	0	1	0	4	3	.
SMILES	FGF22 binding	UCH37 inh	NSD2 inh	SIRT5 inh	Casp6 inh	AlphaScreen art
C[C@@H]1CN([C@H](C)CO)C(=O)c2cc(NC(=O)CCN3CCOCC3)ccc2O[C@@H]1CN(C)S(=O)(=O)c1cccs1	0	.	.	0	-1	.
Cc1cccc(C)c1NC(=S)N(CCCN1CCN(C)CC1)Cc1cccs1	0	0	75*	0	.	-7%
Cc1ccc(/C=C2/SC(=O)NC2=S)o1	.	17	177*	.	.	-13%
COc1cc(NC(=O)c2[nH]c(C)c(C(C)=O)c2C)cc(OC)c1OC	0	5	121*	3	3	-5%
O=C1NC(=O)/C(=C/c2ccco2)N1	0	7	.	.	0	.
O=[N+]([O-])c1cccc(C2CC(c3ccccc3)=NN2c2ccccc2)c1 (stereo not given)	0	4	12	-3	-2	.
Cc1[nH]c2ccccc2c1N=Nc1ccc(F)cc1	0	4	35	.	-2	.
CC(C)NC1CCC(Nc2ccnc3cc(Cl)ccc23)CC1 (stereo not given)	0	6	81*	.	-14	-3%
C[C@@H]1CN([C@@H](C)CO)C(=O)c2cc(-c3ccccc3)cnc2O[C@@H]1CN(C)Cc1ccccc1	0	.	.	-3	1	.
O=C(O)c1[nH]c2ccccc2c1C(c1cc(Cl)cc([N+](=O)[O-])c1O)c1c(C(=O)O)[nH]c2ccccc12	0	13	55*	12	8	-20%
CCC1C(=O)N=C(SCC(=O)Nc2cccc3ccccc23)NC1=O (stereo not given)	.	12	4	.	.	.
CN(C)C=NNC(=O)c1ccccc1	.	4	.	.	.	.
CCOc1ccccc1N(CC(=O)NCCc1ccc(OC)c(OC)c1)S(=O)(=O)c1ccccc1	.	2	55*	-2	3	0%
CC(=O)Nc1ccc(NCc2ccc(C)s2)cc1	0	-1	56*	-7	5	-3%
CC1(C)Cc2sc3c(=O)[nH]c(=S)[nH]c3c2CO1	0	5	75*	-4	-4	-2%
NC1=NC(=O)/C(=C/c2cccc(F)c2)S1	0	4	-5	-2	0	.
CCCCn1nc(CC(=O)O)c2ccccc2c1=O	.	0	-4	.	.	.
C[C@@H]1CN([C@@H](C)CO)C(=O)c2cc(NS(=O)(=O)c3ccccc3)ccc2O[C@H]1CN(C)Cc1ccc(C(=O)O)cc1	0	.	.	0	-2	.
Cn1cc2ccc(N)cc2n1	0	-21	87*	0	0	0%
O=C(O)c1cc(N/N=C/c2ccc3c(c2)OCO3)ccc1Cl	1	.	75*	9	-3	-2%
C[C@H]1CN([C@@H](C)CO)S(=O)(=O)c2ccc(-c3ccccc3)cc2O[C@H]1CN(C)C	0	.	.	8	-4	.
CN(C)C(=O)[C@@H]1[C@@H](CO)[C@@H]2Cn3c(cccc3=O)[C@@H]2N1C(=O)NC1CCCC1	.	.	.	-1	.	.
Cc1nc(C)c(C(=O)Nc2ncc([N+](=O)[O-])s2)o1	1	12	50*	10	33	-10%
COc1ccc(C(=O)Cc2nnc(C)s2)cc1	.	3	69*	.	.	2%
CCOc1ccc(NC(=S)N2CCC(NC(=O)C3CCCCC3)CC2)cc1	0	1	57*	-2	3	3%
Cc1ccc(N2CN=c3s/c(=C\c4ccccn4)c(=O)n3C2)cc1	.	.	59*	.	.	-8%
COc1ccc2c(c1)Cc1sc(NC(=O)c3cccnc3)nc1-2	1	10	52*	-2	35	0%
CCCC#Cc1cnc2c(c1)C(=O)N([C@H](C)CO)C[C@@H](C)[C@@H](CN(C)S(=O)(=O)c1cccc(OC)c1)O2	0	.	.	2	0	.
